Drawing on ChEMBL document CHEMBL3352056, “Inhibition of prostaglandin E(2) production by synthetic minor prenylated chalcones and flavonoids: synthesis, biological activity, crystal structure, and in silico evaluation” (Bioorg Med Chem Lett, 2014), this text covers inhibition, viability and IC50 for 19 compounds.

Active and inactive are the calls of the source. The rule behind the calls is not given here. Where only a bound is given, the exact number is not on record here.

In series [1] the test system is RAW264.7. As to the kind of experiment: Inhibition of IFN-gamma/LPS-induced PGE2 production in mouse RAW264.7 cells at 50 uM after 17 to 20 hrs by EIA method. The class given is functional. Summed up: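 In RAW 264.7 cells seeded at 4 × 10⁵/well and attached for 2 h at 37 °C, compound was added with LPS, using 0.1% final DMSO as vehicle. Incubation ran 17–20 h at 37 °C, 5% CO₂. Supernatant PGE₂ was quantified by EIA from a standard curve and expressed as percent inhibition at a single test concentration.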

Series [2] is described as follows: Cytotoxicity against mouse RAW264.7 cells assessed as cell viability by MTT assay. Format: cell-based. On the set-up: concentration or dose not given beside the values. The conditions noted are these: read-out: Activity. The method in brief: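 After the 17–20 h LPS co-treatment of RAW 264.7 cells (0.1% DMSO vehicle), the supernatant was removed and MTT (0.05 mg/mL) was added. Cells were held at 37 °C for 4 h. Formazan was dissolved in 100% DMSO and absorbance was read at 570 nm. Results are given as % viability. Culture viability before use was >95% by trypan blue.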

Series [3] has as its system RAW264.7. As to the kind of experiment: Inhibition of IFN-gamma/LPS-induced PGE2 production in mouse RAW264.7 cells after 17 to 20 hrs by EIA method. The class given is functional, cell-based. The method in brief: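 RAW 264.7 cells (4 × 10⁵/well) attached for 2 h at 37 °C, 5% CO₂. They were then co-incubated with LPS and compound in DMSO (0.1% final) for 17–20 h. Supernatant PGE₂ was measured by EIA against a standard curve. Dose-response testing spanned 0.78 to 50; group differences were tested by one-way ANOVA with Dunnett's test.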

The test system of series [4] is RAW264.7. In words: Inhibition of IFN-gamma/LPS-induced nitric oxide production in mouse RAW264.7 cells by Griess assay. The class given is functional, cell-based.

As to `COc1cc2c(cc1CC=C(C)C)C(=O)/C(=C/c1ccc(C)cc1)O2`, the inhibition result in the series on RAW264.7 [1] was “inactive”. In addition, the viability in series [2] was greater than 100%.

As to `COc1cc2c(cc1CC=C(C)C)C(=O)/C(=C/c1ccc(OC)c(OC)c1)O2`, in the series on RAW264.7 [1], testing at 50 µM gave an inhibition of 83%. Moreover, the viability in series [2] is greater than 100%.

Compound `COc1cc(O)c(C(=O)/C=C/c2ccc(O)c(O)c2)cc1CC=C(C)C` had an inhibition at 50 µM in the series with RAW264.7 [1] of 61%. In addition, in series [2], the viability was greater than 100%.

Consider `CC(C)=CCOc1ccc2c(c1)O/C(=C\c1ccc(C)cc1)C2=O`, for which, in the series on RAW264.7 [1], the inhibition at 50 µM is 43%. For the same compound, in series [2], the viability is greater than 100%.

In the case of `COc1ccc2c(c1)O/C(=C\c1ccc(C)cc1)C2=O`, testing at 50 µM in the series with RAW264.7 [1] gave an inhibition of 78%. For the same compound, the viability in series [2] was greater than 100%.

As to `COc1ccc2c(=O)c(OCC=C(C)C)c(-c3ccc(OC)c(OC)c3)oc2c1`, in the series on RAW264.7 [1], the inhibition at 50 µM turned out to be 58%. Also, in series [2], the viability was greater than 100%.

Consider `COc1ccc2c(=O)c(OCC=C(C)C)c(-c3ccc(C)cc3)oc2c1`, for which testing at 50 µM in the series on RAW264.7 [1] gave an inhibition of 41%. For the same compound, the viability in series [2] was greater than 100%.

As to `COc1cc(O)c(C(=O)/C=C/c2ccc(C)cc2)cc1CC=C(C)C`, the inhibition at 50 µM in the series with RAW264.7 [1] was determined as 64%. Also, the viability in series [2] was greater than 100%.

In turn, `COc1ccc2c(c1)O/C(=C\c1ccc(OC)c(OC)c1)C2=O` returned an inhibition at 50 µM in the series with RAW264.7 [1] of 76%. Moreover, in series [2], the viability is greater than 100%.

Take `COc1ccc(C(=O)/C=C/c2ccc(C)cc2)c(O)c1`: in the series with RAW264.7 [1], the inhibition entry is “inactive”. Further, in series [2], the viability is 97%.

As for `COc1cc(O)c(C(=O)/C=C/c2ccc(-c3ccc(F)cc3)cc2)cc1CC=C(C)C`, the inhibition at 50 µM with RAW264.7 [1] stood at 63%. In addition, the viability in series [2] is greater than 100%.

With `CS(=O)(=O)Nc1ccc([N+](=O)[O-])cc1OC1CCCCC1` [NS-398], testing at 50 µM in the series on RAW264.7 [1] gave an inhibition of 97%. The half-maximal inhibitory concentration (IC50) with RAW264.7 [3] turned out to be 100 nM. Moreover, in series [2], the viability is greater than 100%.

For the compound `COc1cc(O)c(C(=O)/C=C/c2cccc(-c3ccc(F)cc3)c2)cc1CC=C(C)C`, the inhibition entry in the series on RAW264.7 [1] is “inactive”. The viability in series [2] is greater than 100%.

For the compound `COc1ccc2c(=O)c(O)c(-c3ccc(C)cc3)oc2c1`, the inhibition at 50 µM with RAW264.7 [1] was 70%. For the same compound, the viability in series [2] was 78%.

`COc1ccc(C(=O)/C=C/c2ccc(OC)c(OC)c2)c(O)c1` had an inhibition at 50 µM in the series with RAW264.7 [1] of 75%. In addition, in series [2], the viability is greater than 100%.

For the compound `COc1cc(O)c(C(=O)/C=C/c2ccc(OC)c(OC)c2)cc1CC=C(C)C`, the inhibition at 50 µM in the series on RAW264.7 [1] was determined as 90%. In addition, the results for the IC50 with RAW264.7 [3] and with RAW264.7 [4] were 2100 nM and 13800 nM, respectively. In addition, the viability in series [2] is greater than 100%.

Take `COc1ccc2c(=O)c(O)c(-c3ccc(OC)c(OC)c3)oc2c1`: in the series with RAW264.7 [1], the inhibition at 50 µM amounted to 80%. Also, in series [2], the viability was determined as 82%.

In the series with RAW264.7 [1], `CC(C)=CCOc1ccc(/C=C2\Oc3ccccc3C2=O)cc1` had an inhibition at 50 µM of 77%. Further, in series [2], the viability is greater than 100%.

With `COc1cc(O)c(C(=O)/C=C/c2ccc(Br)cc2)cc1CC=C(C)C`, the inhibition at 50 µM in the series on RAW264.7 [1] was determined as 70%. Also, the viability in series [2] was greater than 100%.
